Measurements as given in ChEMBL document CHEMBL4725387, “Synthesis and pharmacological evaluation of piperidine (piperazine)-amide substituted derivatives as multi-target antipsychotics” (Bioorg Med Chem Lett, 2020).

Columns and labels:
[1] = AUC (0 to infinity) in rat at 10 mg/kg, po; format: ADME, organism-based; set-up: route oral, time infinity, dose 10 mg/kg; conditions: in vivo
Method in brief: (§1)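 Male rats, n = 6 per group, given a single oral dose of 10 mg/kg. PK parameters taken from serum concentration–time profiles: Cmax, Tmax, t1/2, AUC0-t, AUC0-∞, CL/F, F%.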

[2] = Oral bioavailability in rat at 10 mg/kg; format: ADME, organism-based; conditions: in vivo; method in brief: as §1
[3] = target: T1, Adrenergic receptor alpha-1 (Homo sapiens, UniProt P35348+P25100+P35368); experiment: Binding affinity to alpha1 adrenergic receptor (unknown origin); format: protein assay
T1 sequence (P35348 whole entry): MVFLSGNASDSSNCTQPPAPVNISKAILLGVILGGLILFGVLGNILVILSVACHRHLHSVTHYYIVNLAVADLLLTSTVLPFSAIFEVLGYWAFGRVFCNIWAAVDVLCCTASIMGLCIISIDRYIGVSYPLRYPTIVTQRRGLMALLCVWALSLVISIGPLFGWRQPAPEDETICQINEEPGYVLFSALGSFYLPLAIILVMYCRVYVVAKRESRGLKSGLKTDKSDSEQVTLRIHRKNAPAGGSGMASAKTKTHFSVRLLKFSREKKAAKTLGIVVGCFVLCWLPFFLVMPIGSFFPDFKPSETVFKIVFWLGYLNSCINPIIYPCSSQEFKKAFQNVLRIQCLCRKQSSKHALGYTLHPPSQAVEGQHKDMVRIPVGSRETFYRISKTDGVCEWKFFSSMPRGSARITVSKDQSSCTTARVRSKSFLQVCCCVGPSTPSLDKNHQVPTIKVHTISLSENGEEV
T1 sequence (P25100 whole entry): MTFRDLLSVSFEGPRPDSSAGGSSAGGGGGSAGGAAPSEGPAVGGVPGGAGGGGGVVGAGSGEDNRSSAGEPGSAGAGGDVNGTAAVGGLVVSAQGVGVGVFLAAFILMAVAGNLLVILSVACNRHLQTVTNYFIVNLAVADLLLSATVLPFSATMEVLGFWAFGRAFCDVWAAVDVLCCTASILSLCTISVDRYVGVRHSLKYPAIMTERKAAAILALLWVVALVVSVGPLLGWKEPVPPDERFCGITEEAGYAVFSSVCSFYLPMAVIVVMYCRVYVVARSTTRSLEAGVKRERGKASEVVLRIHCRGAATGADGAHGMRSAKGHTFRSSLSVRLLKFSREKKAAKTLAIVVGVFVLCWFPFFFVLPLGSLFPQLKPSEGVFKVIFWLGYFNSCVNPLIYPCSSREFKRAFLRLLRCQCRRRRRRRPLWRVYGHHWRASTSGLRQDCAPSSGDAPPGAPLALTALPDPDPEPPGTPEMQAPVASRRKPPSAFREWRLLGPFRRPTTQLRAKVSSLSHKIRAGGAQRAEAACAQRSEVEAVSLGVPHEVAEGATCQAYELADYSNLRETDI
T1 sequence (P35368 whole entry): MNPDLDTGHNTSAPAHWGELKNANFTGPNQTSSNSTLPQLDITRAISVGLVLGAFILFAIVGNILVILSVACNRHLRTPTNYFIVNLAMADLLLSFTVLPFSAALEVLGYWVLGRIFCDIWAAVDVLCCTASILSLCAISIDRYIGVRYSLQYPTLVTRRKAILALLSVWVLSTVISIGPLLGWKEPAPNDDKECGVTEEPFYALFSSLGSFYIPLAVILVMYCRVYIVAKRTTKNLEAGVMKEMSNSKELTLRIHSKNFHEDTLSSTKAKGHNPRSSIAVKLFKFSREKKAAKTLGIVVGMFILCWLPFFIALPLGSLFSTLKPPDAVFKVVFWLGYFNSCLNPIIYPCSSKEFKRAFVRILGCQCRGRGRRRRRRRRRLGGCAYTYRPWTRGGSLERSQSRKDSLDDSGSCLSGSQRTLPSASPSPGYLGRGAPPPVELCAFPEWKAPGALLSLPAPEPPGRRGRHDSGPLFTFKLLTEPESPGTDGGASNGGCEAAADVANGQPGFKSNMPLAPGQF

[4] = […] in rat at 3 mg/kg, iv; format: ADME, organism-based; conditions: in vivo
Method in brief: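 Male rats, n = 6 per group, given a single intravenous dose of 3 mg/kg. PK parameters taken from serum concentration–time profiles: t1/2, AUC0-t, AUC0-∞, clearance.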

[5] = test system: Rattus norvegicus; experiment: Antipsychotic activity in po dosed rat assessed as suppression in conditioned avoidance response measured after 90 mins by CAR test; format: functional
Method in brief: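 Rat conditioned avoidance responding tested 90 min after a single oral dose of 0.05, 0.15, 0.45 or 1.35 mg/kg in 30% PEG 400. n = 10 per group. Mean ± SEM, compared with vehicle (P < 0.05). ED50 reported.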

[6] = target: 5-hydroxytryptamine receptor 6 (Homo sapiens, UniProt P50406); experiment: Binding affinity to 5HT6 receptor (unknown origin)
Method in brief: (§2)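 Radioligand displacement binding. Ki is the mean ± SEM of three experiments.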

[7] = target: T2, 5-hydroxytryptamine receptor 1A (Homo sapiens, UniProt P08908); experiment: Binding affinity to 5HT1A receptor (unknown origin); method in brief: as §2
T2 sequence (P08908 whole entry): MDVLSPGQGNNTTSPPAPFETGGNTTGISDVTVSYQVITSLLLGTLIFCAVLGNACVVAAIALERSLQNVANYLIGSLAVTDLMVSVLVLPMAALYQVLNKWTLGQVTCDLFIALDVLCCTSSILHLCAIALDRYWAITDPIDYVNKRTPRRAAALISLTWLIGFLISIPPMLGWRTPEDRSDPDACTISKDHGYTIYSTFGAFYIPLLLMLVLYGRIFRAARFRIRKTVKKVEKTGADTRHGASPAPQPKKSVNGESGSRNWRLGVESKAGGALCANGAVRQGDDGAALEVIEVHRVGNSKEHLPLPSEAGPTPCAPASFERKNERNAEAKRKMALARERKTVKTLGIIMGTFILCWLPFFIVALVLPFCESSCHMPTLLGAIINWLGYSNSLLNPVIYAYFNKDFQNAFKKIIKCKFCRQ

[8] = Half life in rat at 10 mg/kg, po; format: ADME, organism-based; conditions: in vivo; method in brief: as §1
[9] = AUC (0 to t) in rat at 10 mg/kg, po; format: ADME, organism-based; set-up: dose 10 mg/kg; conditions: in vivo; method in brief: as §1
[10] = target: T3, 5-hydroxytryptamine receptor 2C (Homo sapiens, UniProt P28335); experiment: Binding affinity to 5HT2C receptor (unknown origin); method in brief: as §2
T3 sequence (P28335 whole entry): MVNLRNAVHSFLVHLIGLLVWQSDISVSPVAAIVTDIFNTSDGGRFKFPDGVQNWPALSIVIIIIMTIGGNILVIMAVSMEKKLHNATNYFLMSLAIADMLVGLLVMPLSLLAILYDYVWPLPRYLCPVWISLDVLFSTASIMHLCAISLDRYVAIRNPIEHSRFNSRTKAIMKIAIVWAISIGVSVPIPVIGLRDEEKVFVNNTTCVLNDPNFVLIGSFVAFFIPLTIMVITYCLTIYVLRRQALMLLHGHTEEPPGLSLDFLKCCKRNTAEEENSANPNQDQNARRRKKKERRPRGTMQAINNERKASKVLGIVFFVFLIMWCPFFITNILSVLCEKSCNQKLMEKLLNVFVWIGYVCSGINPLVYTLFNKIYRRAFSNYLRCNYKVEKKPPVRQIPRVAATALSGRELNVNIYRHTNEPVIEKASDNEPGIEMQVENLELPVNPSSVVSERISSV

Sequence of 5-hydroxytryptamine receptor 6 (P50406 whole entry): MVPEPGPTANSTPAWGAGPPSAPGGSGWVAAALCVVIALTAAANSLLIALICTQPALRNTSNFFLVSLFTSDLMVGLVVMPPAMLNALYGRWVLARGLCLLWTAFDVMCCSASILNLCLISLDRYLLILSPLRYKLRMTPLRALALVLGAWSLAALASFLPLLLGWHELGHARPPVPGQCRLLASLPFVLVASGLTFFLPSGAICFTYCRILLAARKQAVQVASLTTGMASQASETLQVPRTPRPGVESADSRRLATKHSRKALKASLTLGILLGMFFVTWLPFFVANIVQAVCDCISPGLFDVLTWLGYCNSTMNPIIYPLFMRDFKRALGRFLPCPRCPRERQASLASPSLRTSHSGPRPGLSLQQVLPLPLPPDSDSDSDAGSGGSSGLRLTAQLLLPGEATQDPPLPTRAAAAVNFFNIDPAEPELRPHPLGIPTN

## CC(=O)Nc1ccc(OCCCN2CCC(c3noc4cc(F)ccc34)CC2)cc1
[1]
  AUC: 9638.27 ng·h/mL
[2]
  F: 31.04%
[3]
  Ki: 3296 nM
[4]
  CL/F: 3.22 mL/h
[5]
  Activity: Dose-dependent effect
[5]; 1.5 h
  ED50: 0.28 mg/kg
[6]
  Ki: 12.9 nM
[7]
  Ki: 3.5 nM
[8]
  half-life: 3.34 h
[9]
  AUC(0-t): 9490 ng·h/mL
[10]
  Ki: 1990 nM
